According to ChEMBL document CHEMBL1150377, “Design of antiangiogenic hypoxic cell radiosensitizers: 2-nitroimidazoles containing a 2-aminomethylene-4-cyclopentene-1,3-dione moiety” (Bioorg Med Chem, 2008):

Key:
Gallus gallus = organism: Gallus gallus; test: Antiangiogenic activity in chick embryo chorioallantoic membrane assessed as number of eggs showing 3 mm avascular zone at 100 ug relative to control; assay type: functional, tissue-based
Method in brief: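 Chick CAM assay on 4-day-old embryos in shell; 10 µL sample in 1% methyl cellulose/0.9% NaCl applied inside a ring on the CAM, 48 h at 37.6 °C, then fat emulsion injected to show vessels. Six eggs per group, repeated more than three times. Inhibition (%) = eggs with ≥3 mm avascular zone around ring / eggs in group ×100.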

[1] = Radiosensitizing activity in mouse EMT6/KU cells assessed as enhancement ratio reducing surviving fraction of cells at […] after 5 to 7 days; assay type: functional
Method in brief: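 They were then irradiated with 6 MV X-rays at 2.0 Gy/min, replated, and scored for colonies after 5–7 days. Survival curves were least-squares fitted. ER is the ratio of radiation doses giving 1% survival.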

[2] = biological target: 72 kDa type IV collagenase (Homo sapiens, UniProt P08253); test: Inhibition of human bowes melanoma cell MMP2
[3] = biological target: Matrix metalloproteinase-9 (Bos taurus, UniProt P52176); test: Inhibition of bovine arterial endothelial cell MMP9; assay type: cell-based
[4] = biological target: Epidermal growth factor receptor (Homo sapiens, UniProt P00533); test: Inhibition of human A431 cell EGFRK assessed as 32P phosphorylation by scintillation counter; assay type: cell-based; conditions: a-431
Method in brief: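 Solubilized A431 cell lysate, debris removed, incubated with or without EGF for 30 min at 25 °C. Reaction started with [γ-³²P]ATP, 10 min at 0 °C. After stopping and washing, receptor phosphorylation measured as ³²P by scintillation counting.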

[5] = Radiosensitizing activity in mouse EMT6/KU cells assessed as enhancement ratio reducing surviving fraction of cells at 1 mM after 5 to 7 days; assay type: functional
Method in brief: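 EMT6/KU cells at 2×10⁶ cells/mL in drug-containing MEM in glass tubes, made hypoxic with 95% N₂/5% CO₂ for 60 min. Irradiated with 6 MV X-rays at 2.0 Gy/min, then plated. After 5–7 days replated for colony formation. Survival curves fitted by least squares; ER = ratio of radiation doses giving 1% survival.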

[6] = biological target: Vascular endothelial growth factor receptor 1 (Homo sapiens, UniProt P17948); test: Inhibition of Flt1 expressed in mouse NIH3T3 cells by autoradiography; assay type: cell-based
Chain of Vascular endothelial growth factor receptor 1 (P17948 whole entry): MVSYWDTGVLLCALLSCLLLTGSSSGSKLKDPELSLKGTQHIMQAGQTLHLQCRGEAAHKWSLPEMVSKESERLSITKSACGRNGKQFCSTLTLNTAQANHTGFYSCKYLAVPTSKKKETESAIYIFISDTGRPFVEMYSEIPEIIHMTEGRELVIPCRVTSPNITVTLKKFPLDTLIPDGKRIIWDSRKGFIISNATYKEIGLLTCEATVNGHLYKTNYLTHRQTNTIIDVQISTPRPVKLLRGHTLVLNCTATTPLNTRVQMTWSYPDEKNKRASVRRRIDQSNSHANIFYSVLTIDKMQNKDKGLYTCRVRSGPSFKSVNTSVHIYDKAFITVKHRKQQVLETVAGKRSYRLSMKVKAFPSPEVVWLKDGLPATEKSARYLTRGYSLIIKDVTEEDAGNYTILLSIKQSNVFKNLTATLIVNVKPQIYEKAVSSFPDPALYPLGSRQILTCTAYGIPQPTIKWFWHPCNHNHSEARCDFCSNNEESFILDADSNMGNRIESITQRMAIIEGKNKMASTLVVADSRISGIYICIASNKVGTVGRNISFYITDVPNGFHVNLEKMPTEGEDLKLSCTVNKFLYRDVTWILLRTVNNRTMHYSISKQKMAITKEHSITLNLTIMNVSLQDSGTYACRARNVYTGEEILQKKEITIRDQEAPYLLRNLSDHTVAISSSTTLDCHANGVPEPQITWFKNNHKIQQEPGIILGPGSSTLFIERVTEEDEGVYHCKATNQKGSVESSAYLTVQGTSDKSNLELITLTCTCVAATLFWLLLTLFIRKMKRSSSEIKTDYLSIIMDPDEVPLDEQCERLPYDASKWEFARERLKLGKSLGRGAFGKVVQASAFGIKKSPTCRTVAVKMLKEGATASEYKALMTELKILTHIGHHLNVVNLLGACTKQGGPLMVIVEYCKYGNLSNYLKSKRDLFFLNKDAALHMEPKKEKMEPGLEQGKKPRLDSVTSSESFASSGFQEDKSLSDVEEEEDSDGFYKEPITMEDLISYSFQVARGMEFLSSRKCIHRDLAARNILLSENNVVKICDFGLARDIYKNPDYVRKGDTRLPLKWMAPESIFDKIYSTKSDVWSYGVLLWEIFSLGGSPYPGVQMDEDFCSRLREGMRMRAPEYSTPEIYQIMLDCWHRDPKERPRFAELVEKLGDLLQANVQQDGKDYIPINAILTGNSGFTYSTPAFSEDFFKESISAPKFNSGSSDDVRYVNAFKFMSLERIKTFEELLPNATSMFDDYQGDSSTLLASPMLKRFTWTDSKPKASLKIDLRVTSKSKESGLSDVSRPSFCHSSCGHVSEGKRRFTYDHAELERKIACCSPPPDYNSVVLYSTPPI

Chain of 72 kDa type IV collagenase (P08253 whole entry): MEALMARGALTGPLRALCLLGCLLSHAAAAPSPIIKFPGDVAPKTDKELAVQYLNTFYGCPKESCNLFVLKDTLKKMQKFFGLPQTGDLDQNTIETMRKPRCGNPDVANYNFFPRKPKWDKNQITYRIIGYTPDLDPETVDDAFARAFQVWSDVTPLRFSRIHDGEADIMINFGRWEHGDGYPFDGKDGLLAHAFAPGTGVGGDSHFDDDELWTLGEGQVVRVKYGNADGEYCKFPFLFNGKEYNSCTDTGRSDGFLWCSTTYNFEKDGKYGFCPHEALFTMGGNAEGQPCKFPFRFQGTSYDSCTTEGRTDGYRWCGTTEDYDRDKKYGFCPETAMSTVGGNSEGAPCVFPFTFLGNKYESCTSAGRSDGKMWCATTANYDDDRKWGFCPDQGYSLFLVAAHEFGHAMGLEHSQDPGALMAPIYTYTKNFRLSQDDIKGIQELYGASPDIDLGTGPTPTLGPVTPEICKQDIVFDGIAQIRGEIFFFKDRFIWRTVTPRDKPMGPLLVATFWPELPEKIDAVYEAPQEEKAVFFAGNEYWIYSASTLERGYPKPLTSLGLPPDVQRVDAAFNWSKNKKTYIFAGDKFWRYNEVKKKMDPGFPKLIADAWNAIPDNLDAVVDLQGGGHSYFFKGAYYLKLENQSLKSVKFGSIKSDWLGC
Chain of Matrix metalloproteinase-9 (P52176 whole entry): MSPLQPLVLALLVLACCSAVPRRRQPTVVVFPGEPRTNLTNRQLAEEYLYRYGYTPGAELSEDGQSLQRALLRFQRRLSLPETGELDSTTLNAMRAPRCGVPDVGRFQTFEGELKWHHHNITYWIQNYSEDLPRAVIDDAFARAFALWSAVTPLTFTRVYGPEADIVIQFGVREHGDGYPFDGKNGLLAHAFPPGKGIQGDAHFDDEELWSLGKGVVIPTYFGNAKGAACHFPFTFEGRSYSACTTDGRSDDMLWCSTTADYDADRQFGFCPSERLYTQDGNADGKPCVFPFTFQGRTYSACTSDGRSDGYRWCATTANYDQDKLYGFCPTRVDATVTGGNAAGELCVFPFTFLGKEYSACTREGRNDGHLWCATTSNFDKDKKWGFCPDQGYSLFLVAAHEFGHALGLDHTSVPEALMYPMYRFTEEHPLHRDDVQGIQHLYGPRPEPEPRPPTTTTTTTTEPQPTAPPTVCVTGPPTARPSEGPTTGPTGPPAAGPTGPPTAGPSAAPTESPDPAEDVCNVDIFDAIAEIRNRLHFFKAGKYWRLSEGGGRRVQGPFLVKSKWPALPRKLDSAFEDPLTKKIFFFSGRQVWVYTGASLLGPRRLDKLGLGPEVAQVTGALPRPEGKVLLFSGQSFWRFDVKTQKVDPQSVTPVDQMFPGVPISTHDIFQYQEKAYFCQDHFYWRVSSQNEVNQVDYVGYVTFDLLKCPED
Chain of Epidermal growth factor receptor (P00533 whole entry): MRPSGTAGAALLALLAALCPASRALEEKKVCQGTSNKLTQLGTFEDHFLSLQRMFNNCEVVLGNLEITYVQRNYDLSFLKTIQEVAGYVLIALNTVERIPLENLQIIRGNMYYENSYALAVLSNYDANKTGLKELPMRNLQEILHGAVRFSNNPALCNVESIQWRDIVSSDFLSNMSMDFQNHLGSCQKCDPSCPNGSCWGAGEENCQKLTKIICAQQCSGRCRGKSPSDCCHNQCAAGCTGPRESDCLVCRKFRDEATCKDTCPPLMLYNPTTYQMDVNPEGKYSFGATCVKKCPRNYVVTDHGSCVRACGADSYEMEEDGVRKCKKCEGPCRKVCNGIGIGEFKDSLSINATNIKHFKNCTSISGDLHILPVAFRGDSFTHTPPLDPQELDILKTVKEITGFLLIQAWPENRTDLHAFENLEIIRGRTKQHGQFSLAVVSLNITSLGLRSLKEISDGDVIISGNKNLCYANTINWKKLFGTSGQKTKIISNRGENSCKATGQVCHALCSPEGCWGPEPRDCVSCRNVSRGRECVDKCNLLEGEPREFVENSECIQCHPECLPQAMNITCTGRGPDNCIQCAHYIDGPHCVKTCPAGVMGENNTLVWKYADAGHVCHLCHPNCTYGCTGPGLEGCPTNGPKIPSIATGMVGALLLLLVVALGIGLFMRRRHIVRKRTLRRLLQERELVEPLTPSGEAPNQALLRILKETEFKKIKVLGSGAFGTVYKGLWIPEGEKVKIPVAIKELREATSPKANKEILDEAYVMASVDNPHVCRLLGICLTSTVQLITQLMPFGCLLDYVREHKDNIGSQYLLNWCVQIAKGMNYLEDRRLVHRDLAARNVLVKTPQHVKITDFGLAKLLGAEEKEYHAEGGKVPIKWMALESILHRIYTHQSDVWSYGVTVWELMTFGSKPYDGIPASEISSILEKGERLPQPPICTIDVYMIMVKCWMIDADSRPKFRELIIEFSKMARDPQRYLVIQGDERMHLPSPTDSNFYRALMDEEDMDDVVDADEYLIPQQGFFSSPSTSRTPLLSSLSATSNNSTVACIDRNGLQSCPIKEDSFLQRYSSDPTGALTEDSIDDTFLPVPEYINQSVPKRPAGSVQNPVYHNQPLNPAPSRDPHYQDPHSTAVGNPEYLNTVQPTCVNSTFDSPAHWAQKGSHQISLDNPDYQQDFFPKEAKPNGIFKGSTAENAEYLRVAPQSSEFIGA

SMILES	inhibition (Gallus gallus) [%]	Ratio [1]	IC50 [2] [µM⁻¹]	IC50 [3] [µM⁻¹]	IC50 [4] [µM⁻¹]	Ratio [5]	IC50 [6] [µM⁻¹]
COC[C@@H](Cn1ccnc1[N+](=O)[O-])OC(=O)c1ccc(NC(=O)C(F)(F)F)cc1	43	2.02	> 240	> 240			
COC[C@H](Cn1ccnc1[N+](=O)[O-])OC(=O)c1ccc(NC=C2C(=O)C=CC2=O)cc1					23		
O=C(Cn1ccnc1[N+](=O)[O-])NCCO [ETANIDAZOLE]						1.72	
COC[C@@H](Cn1ccnc1[N+](=O)[O-])OC(=O)c1ccc(NC=C2C(=O)C=CC2=O)cc1			24	53			23.4
COC[C@H](Cn1ccnc1[N+](=O)[O-])OC(=O)c1ccc(NC(=O)C(F)(F)F)cc1	83	1.84	> 240	> 240			
CC(C)(C)c1ccc(OC[C@@H](Cn2ccnc2[N+](=O)[O-])OC(=O)c2ccc(NC=C3C(=O)C=CC3=O)cc2)cc1				67	1.8		18.4
CC(C)(C)c1ccc(OC[C@H](Cn2ccnc2[N+](=O)[O-])OC(=O)c2ccc(NC=C3C(=O)C=CC3=O)cc2)cc1			183	103	18.4		184
